Where “and” joins values, the source holds several entries; their conditions need not be identical. Equal values may be shown once.
Legend:
Mus musculus [1] = assay: (§1) In vivo evaluation of 30 day survival against P388 lymphocytic leukemia in CD2F1 male mice at dose 15 mg/kg; out of 6 mice; type: functional
Procedure, shortened: (§2)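 CD2F1 (CDF1) male mice transplanted with 10⁶ P388 lymphocytic leukemia cells, then dosed intraperitoneally once daily for 9 days starting after the day of transplantation. Groups of 6 mice. Read-out is the number of mice alive at 30 days over the total per group.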

Mus musculus [2] = assay: In vivo evaluation of 30 day survival against P388 lymphocytic leukemia in CD2F1 male mice at dose 6 mg/kg; out of 6 mice; type: functional; procedure, shortened: as §2
Mus musculus [3] = assay: In vivo evaluation of percent increase in life span (ILS) against P388 lymphocytic leukemia in infected CD2F1 male mice and at 12 dose mg/kg; type: functional
Procedure, shortened: (§3)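 P388 lymphocytic leukemia (10⁶ cells) transplanted into male CD2F1 (CDF1) mice, with intraperitoneal treatment once daily for 9 days following the day of transplantation. Groups of 6. Survival days of treated (T) and control (C) mice were compared, and %ILS was calculated as [(T−C)/C]100.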

Mus musculus [4] = assay: In vivo evaluation of percent increase in life span (ILS) against P388 lymphocytic leukemia in infected CD2F1 male mice and at 15 dose mg/kg; type: functional; procedure, shortened: as §3
Mus musculus [5] = assay: In vivo evaluation of percent increase in life span (ILS) against P388 lymphocytic leukemia in infected CD2F1 male mice and at 6 dose mg/kg; type: functional; procedure, shortened: as §3
Mus musculus [6] = assay: In vivo evaluation of 30 day survival against P388 lymphocytic leukemia in CD2F1 male mice at dose 12 mg/kg; out of 6 mice; type: functional; procedure, shortened: as §2
Mus musculus [7] = assay: In vivo evaluation of 30 day survival against P388 lymphocytic leukemia in CD2F1 male mice at dose 30 mg/kg; out of 6 mice; type: functional; procedure, shortened: as §2
Mus musculus [8] = assay: In vivo evaluation of percent increase in life span (ILS) against P388 lymphocytic leukemia in infected CD2F1 male mice and at 30 dose mg/kg; type: functional; procedure, shortened: as §3
Mus musculus [9] = assay: as §1; type: functional; procedure, shortened: as §2; remark: listed apart in the source
Mus musculus [10] = assay: (§4) In vivo evaluation of 30 day survival against P388 lymphocytic leukemia in CD2F1 male mice at dose 20 mg/kg; out of 6 mice; type: functional, organism-based; set-up: dose 20 mg/kg; procedure, shortened: as §2
Mus musculus [11] = assay: In vivo evaluation of percent increase in life span (ILS) against P388 lymphocytic leukemia in infected CD2F1 male mice and at 10 dose mg/kg; type: functional; procedure, shortened: as §3
Mus musculus [12] = assay: (§5) In vivo evaluation of 30 day survival against P388 lymphocytic leukemia in CD2F1 male mice at dose 40 mg/kg; out of 6 mice; type: functional; procedure, shortened: as §2
Mus musculus [13] = assay: In vivo evaluation of percent increase in life span (ILS) against P388 lymphocytic leukemia in infected CD2F1 male mice and at 40 dose mg/kg; type: functional; procedure, shortened: as §3
Mus musculus [14] = assay: In vivo evaluation of 30 day survival against P388 lymphocytic leukemia in CD2F1 male mice at dose 10 mg/kg; out of 6 mice; type: functional; procedure, shortened: as §2
Mus musculus [15] = assay: as §4; type: functional; procedure, shortened: as §2
Mus musculus [16] = assay: In vivo evaluation of 30 day survival against P388 lymphocytic leukemia in CD2F1 male mice at dose 7.5 mg/kg; out of 6 mice; type: functional; procedure, shortened: as §2
Mus musculus [17] = assay: (§6) In vivo evaluation of 30 day survival against P388 lymphocytic leukemia in CD2F1 male mice at dose 160 mg/kg; out of 6 mice; type: functional, organism-based; set-up: dose 160 mg/kg; procedure, shortened: as §2
Mus musculus [18] = assay: as §4; type: functional; procedure, shortened: as §2; remark: listed apart in the source
Mus musculus [19] = assay: as §5; type: functional, organism-based; set-up: dose 40 mg/kg; procedure, shortened: as §2
Mus musculus [20] = assay: (§7) In vivo evaluation of 30 day survival against P388 lymphocytic leukemia in CD2F1 male mice at dose 80 mg/kg; out of 6 mice; type: functional, organism-based; set-up: dose 80 mg/kg; procedure, shortened: as §2
Mus musculus [21] = assay: In vivo evaluation of percent increase in life span (ILS) against P388 lymphocytic leukemia in infected CD2F1 male mice and at 160 dose mg/kg; type: functional; procedure, shortened: as §3
Mus musculus [22] = assay: (§8) In vivo evaluation of percent increase in life span (ILS) against P388 lymphocytic leukemia in infected CD2F1 male mice and at 80 dose mg/kg; type: functional, organism-based; procedure, shortened: as §3
Mus musculus [23] = assay: In vivo evaluation of 30 day survival against P388 lymphocytic leukemia in CD2F1 male mice at dose mg/kg; out of 6 mice; type: functional; procedure, shortened: as §2
Mus musculus [24] = assay: In vivo evaluation of percent increase in life span (ILS) against P388 lymphocytic leukemia in infected CD2F1 male mice and at 3 dose mg/kg; type: functional; procedure, shortened: as §3
Mus musculus [25] = assay: In vivo evaluation of percent increase in life span (ILS) against P388 lymphocytic leukemia in infected CD2F1 male mice and at dose; type: functional; procedure, shortened: as §3
Mus musculus [26] = assay: In vivo evaluation of 30 day survival against P388 lymphocytic leukemia in CD2F1 male mice at dose 25 mg/kg; out of 6 mice; type: functional; procedure, shortened: as §2
Mus musculus [27] = assay: In vivo evaluation of percent increase in life span (ILS) against P388 lymphocytic leukemia in infected CD2F1 male mice and at 20 dose mg/kg; type: functional; procedure, shortened: as §3
Mus musculus [28] = assay: In vivo evaluation of percent increase in life span (ILS) against P388 lymphocytic leukemia in infected CD2F1 male mice and at 25 dose mg/kg; type: functional; procedure, shortened: as §3
Mus musculus [29] = assay: as §7; type: functional; procedure, shortened: as §2
Mus musculus [30] = assay: as §6; type: functional; procedure, shortened: as §2
Mus musculus [31] = assay: as §8; type: functional; procedure, shortened: as §3
Mus musculus [32] = assay: In vivo evaluation of percent increase in life span (ILS) against P388 lymphocytic leukemia in infected CD2F1 male mice and at dose mg/kg; type: functional; procedure, shortened: as §3

## CC1(C)CC(OP(=S)(N2CC2)N2CC2)CC(C)(C)N1[O]
Mus musculus [1]
  30 day survival / total: 0
Mus musculus [2]
  30 day survival / total: 0
Mus musculus [3]
  ILS: 103%
Mus musculus [4]
  ILS: -8%
Mus musculus [5]
  ILS: 45%
Mus musculus [6]
  30 day survival / total: 1

## CC1(C)CC(OC(=O)NP(=O)(N2CC2)N2CC2)CC(C)(C)N1O
Mus musculus [1]
  30 day survival / total: 0
Mus musculus [7]
  30 day survival / total: 0
Mus musculus [4]
  ILS: 25%
Mus musculus [8]
  ILS: 48%

## CN(C1CC(C)(C)N([O])C(C)(C)C1)P(=S)(NCCCl)N1CC1 (centres undefined)
Mus musculus [9]
  30 day survival / total: 0
Mus musculus [10]
  30 day survival / total: 0
Mus musculus [11]
  ILS: 13%
Mus musculus [4]
  ILS: 20%

## CC1(C)CC(NP(=S)(N2CC2)N2CC2)CC(C)(C)N1
Mus musculus [12]
  30 day survival / total: 0
Mus musculus [7]
  30 day survival / total: 0
Mus musculus [8]
  ILS: 41%
Mus musculus [13]
  ILS: 88%

## CN(C1CC(C)(C)NC(C)(C)C1)P(=S)(N1CC1)N1CC1
Mus musculus [1]
  30 day survival / total: 0
Mus musculus [14]
  30 day survival / total: 0
Mus musculus [11]
  ILS: 20%
Mus musculus [4]
  ILS: 33%

## CC1(C)CC(OP(=O)(N2CC2)N2CC2)CC(C)(C)N1[O]
Mus musculus [14]
  30 day survival / total: 0
Mus musculus [9]
  30 day survival / total: 0
Mus musculus [11]
  ILS: 29%
Mus musculus [4]
  ILS: 5%

## CC1(C)CC(OC(=O)NP(=O)(N2CC2)N2CC2)CC(C)(C)N1[O]
Mus musculus [4]
  ILS: 42%
Mus musculus [8]
  ILS: 81%

## CC1(C)CC(OP(=S)(N2CC2)N2CC2)CC(C)(C)N1O
Mus musculus [1]
  30 day survival / total: 0
Mus musculus [15]
  30 day survival / total: 0
Mus musculus [16]
  30 day survival / total: 0

## CC1(C)CC(OP(=S)(NCCCl)NCCCl)CC(C)(C)N1[O]
Mus musculus [17]
  30 day survival / total: 0
Mus musculus [18]
  30 day survival / total: 0
Mus musculus [19]
  30 day survival / total: 0
Mus musculus [20]
  30 day survival / total: 0
Mus musculus [21]
  ILS: 44%
Mus musculus [13]
  ILS: 17% and 13%
Mus musculus [22]
  ILS: 30%

## S=P(N1CC1)(N1CC1)N1CC1 [THIOTEPA]
Mus musculus [23]
  30 day survival / total: 0
Mus musculus [24]
  ILS: 83%
Mus musculus [5]
  ILS: 141%

## CC1(C)CC(OP(=O)(N2CC2)N2CC2)CC(C)(C)N1O
Mus musculus [1]
  30 day survival / total: 0
Mus musculus [14]
  30 day survival / total: 0
Mus musculus [25]
  ILS: -2% and 23%

## CC1(C)CC(NP(=S)(N2CC2)N2CC2)CC(C)(C)N1[O]
Mus musculus [14]
  30 day survival / total: 0
Mus musculus [15]
  30 day survival / total: 0
Mus musculus [26]
  30 day survival / total: 0
Mus musculus [11]
  ILS: 34%
Mus musculus [27]
  ILS: 52%
Mus musculus [28]
  ILS: 96%

## CC1(C)CC(NP(=S)(N2CC2)N2CC2)CC(C)(C)N1O
Mus musculus [1]
  30 day survival / total: 0
Mus musculus [14]
  30 day survival / total: 0
Mus musculus [11]
  ILS: 25%
Mus musculus [4]
  ILS: 34%

## CC1(C)CC(OP(=S)(NCCCl)NCCCl)CC(C)(C)N1O
Mus musculus [29]
  30 day survival / total: 0
Mus musculus [30]
  30 day survival / total: 0
Mus musculus [21]
  ILS: 33%
Mus musculus [31]
  ILS: 15%

## CN(C1CC(C)(C)N(O)C(C)(C)C1)P(=S)(N1CC1)N1CC1
Mus musculus [1]
  30 day survival / total: 0
Mus musculus [15]
  30 day survival / total: 0
Mus musculus [27]
  ILS: 4%

## CN(C1CC(C)(C)N([O])C(C)(C)C1)P(=S)(N1CC1)N1CC1
Mus musculus [9]
  30 day survival / total: 0
Mus musculus [18]
  30 day survival / total: 0
Mus musculus [32]
  ILS: 27% and 16%
